In assay [1] the test system is Caco-2. Put plainly: Antiproliferative activity against human Caco-2 cells assessed as inhibition of cell growth incubated for 24 hrs by MTT assay. The note with it: Caco-2, 24 h. It is filed as functional, cell-based. On the technique in general: Formazan colour is commonly taken as a measure of viable cells.
Assay [2] deals with DLD-1. Kind of assay: Antiproliferative activity against human DLD-1 cells assessed as inhibition of cell growth incubated for 24 hrs by MTT assay. The conditions noted are these: DLD-1, 24 h. It is filed as functional, cell-based.
The subject of assay [3] is A 172. Kind of assay: Antiproliferative activity against human A-172 cells assessed as inhibition of cell growth incubated for 24 hrs by MTT assay. The note with it: A 172, 24 h. The class given is functional, cell-based.
Assay [4] has as its system A549. Kind of assay: Antiproliferative activity against human A549 cells assessed as inhibition of cell growth incubated for 24 hrs by MTT assay. The class given is functional, cell-based. The conditions noted are these: A549, 24 h.
Assay [5] is described as follows: Antiproliferative activity against human Tera-1 cells assessed as inhibition of cell growth incubated for 24 hrs by MTT assay. The class given is functional, cell-based. The conditions noted are these: Tera-1, 24 h.
The test system of assay [6] is HT-29. Kind of assay: Antiproliferative activity against human HT-29 cells assessed as inhibition of cell growth incubated for 24 hrs by MTT assay. The conditions noted are these: HT-29, 24 h. It is filed as functional, cell-based.
Assay [7] relates to HT-29. Kind of assay: Induction of cell cycle arrest in human HT-29 cells assessed as accumulation of cells at G0/G1 phase at 4 uM incubated for 24 hrs by RNase/PI staining based flow cytometry analysis (reference value: 50.206%). It is filed as functional.
For assay [8], the system named is HT-29. Put plainly: Induction of cell cycle arrest in human HT-29 cells assessed as accumulation of cells at G2/M phase at 4 uM incubated for 24 hrs by RNase/PI staining based flow cytometry analysis (reference value: 23.695 %). The class given is functional.
For assay [9], the system named is HT-29. Put plainly: Induction of mitochondrial ROS generation in human HT-29 cells at 4 uM by MitoSOX red dye based flow cytometry analysis. It is filed as functional, cell-based. In short, it runs like this:
(§1)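 Mitochondrial superoxide in HT-29 cells was read with the mitochondria-localizing MitoSOX Red probe after treatment at 1, 2 or 4 μM. Flow cytometry histograms were acquired on 10,000 cells, and results were expressed as mean fluorescence intensity. Versus control, significance was tested by one-way ANOVA with Tukey's post hoc test.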
(In general: In flow cytometry, cells or beads pass a laser one at a time.)

Assay [10] concerns HT-29. Kind of assay: Downregulation of beta-catenin protein expression in human HT-29 cells at 4 uM by immunostaining based confocal microscopic analysis. The class given is functional, cell-based.
Assay [11] has as its system HT-29. Kind of assay: Downregulation of PI3K-p85 expression in human HT-29 cells by immunofluorescence based confocal microscopic analysis. The class given is functional, cell-based. In short, it runs like this: (§2)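 HT-29 cells were stained for F-actin with Phalloidin Red alongside immunofluorescent staining of PI3K-p85 (or NF-κB), then examined by fluorescence imaging for actin-filament integrity and p85 signal.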

For assay [12], the system named is HT-29. Kind of assay: Inhibition of nuclear translocation of NFkappaB in human HT-29 cells assessed as reduction in NFkappaB expression in nucleus by immunofluorescence based confocal microscopic analysis. It is filed as functional, cell-based. In short, it runs like this: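 HT-29 colon cancer cells were treated with test compounds, then immunostained for NF-κB and co-stained for F-actin. Nuclear NF-κB signal was read by immunofluorescence imaging.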

In assay [13] the test system is HT-29. Kind of assay: Cytotoxicity against human HT-29 cells assessed as damage of actin filament by F-actin/phalloidin red staining based confocal microscopic analysis. It is filed as functional, cell-based. In short, it runs like this: as §2
The target of assay [14] is 182 kDa tankyrase-1-binding protein (Homo sapiens) (UniProt Q9C0C2). Kind of assay: Inhibition of TAB-182 phosphorylation in human HT-29 cells at 4 uM incubated for 72 hrs by Western blot analysis. The class given is cell-based.
Sequence of 182 kDa tankyrase-1-binding protein (Homo sapiens) (Q9C0C2 whole entry): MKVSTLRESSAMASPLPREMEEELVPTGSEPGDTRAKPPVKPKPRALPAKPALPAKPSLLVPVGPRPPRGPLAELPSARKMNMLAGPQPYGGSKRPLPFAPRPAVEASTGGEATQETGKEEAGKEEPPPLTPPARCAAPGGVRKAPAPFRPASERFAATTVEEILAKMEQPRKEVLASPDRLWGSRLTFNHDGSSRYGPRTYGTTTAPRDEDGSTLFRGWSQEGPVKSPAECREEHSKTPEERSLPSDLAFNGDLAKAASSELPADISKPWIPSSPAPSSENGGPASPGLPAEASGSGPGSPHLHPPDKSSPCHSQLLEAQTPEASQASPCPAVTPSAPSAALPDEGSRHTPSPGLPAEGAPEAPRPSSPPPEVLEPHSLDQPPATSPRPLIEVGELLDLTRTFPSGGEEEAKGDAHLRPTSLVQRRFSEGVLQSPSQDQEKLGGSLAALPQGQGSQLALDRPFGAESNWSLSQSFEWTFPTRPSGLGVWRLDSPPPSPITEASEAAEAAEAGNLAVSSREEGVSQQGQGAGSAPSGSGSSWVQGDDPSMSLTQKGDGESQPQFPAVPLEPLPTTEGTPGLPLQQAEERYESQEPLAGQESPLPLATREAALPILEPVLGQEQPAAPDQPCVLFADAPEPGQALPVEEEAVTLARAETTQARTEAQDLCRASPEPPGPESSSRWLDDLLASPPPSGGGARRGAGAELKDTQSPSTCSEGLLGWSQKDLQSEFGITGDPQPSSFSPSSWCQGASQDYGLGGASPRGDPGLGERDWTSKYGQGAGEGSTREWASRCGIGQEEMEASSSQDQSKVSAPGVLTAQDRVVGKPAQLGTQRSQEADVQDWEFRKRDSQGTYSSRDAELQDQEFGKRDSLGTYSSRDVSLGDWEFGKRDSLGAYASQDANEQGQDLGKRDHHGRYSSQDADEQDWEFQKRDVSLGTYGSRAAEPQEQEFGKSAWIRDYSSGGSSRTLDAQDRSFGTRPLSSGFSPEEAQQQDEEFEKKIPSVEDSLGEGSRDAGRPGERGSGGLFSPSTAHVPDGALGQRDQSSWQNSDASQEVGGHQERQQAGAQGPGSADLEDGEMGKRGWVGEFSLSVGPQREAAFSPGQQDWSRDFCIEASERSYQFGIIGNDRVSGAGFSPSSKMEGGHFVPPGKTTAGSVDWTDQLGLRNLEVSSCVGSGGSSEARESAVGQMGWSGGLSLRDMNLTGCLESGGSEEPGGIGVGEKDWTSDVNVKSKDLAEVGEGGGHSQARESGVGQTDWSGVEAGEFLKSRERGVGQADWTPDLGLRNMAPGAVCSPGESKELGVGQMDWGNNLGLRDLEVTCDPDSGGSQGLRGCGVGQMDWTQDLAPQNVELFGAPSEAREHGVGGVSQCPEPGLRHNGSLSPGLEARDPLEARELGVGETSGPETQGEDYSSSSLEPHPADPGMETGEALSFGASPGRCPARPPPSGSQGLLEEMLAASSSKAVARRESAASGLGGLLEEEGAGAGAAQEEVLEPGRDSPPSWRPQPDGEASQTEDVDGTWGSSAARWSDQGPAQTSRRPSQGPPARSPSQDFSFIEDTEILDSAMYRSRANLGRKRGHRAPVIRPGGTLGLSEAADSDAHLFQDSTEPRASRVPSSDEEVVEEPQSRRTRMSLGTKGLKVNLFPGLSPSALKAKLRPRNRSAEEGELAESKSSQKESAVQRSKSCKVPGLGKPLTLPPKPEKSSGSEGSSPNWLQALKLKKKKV
The target of assay [15] is Glycogen synthase kinase-3 beta (Homo sapiens) (UniProt P49841). Kind of assay: Inhibition of GSK3beta phosphorylation in human HT-29 cells at 4 uM incubated for 72 hrs by Western blot analysis. It is filed as cell-based.
Sequence of Glycogen synthase kinase-3 beta (Homo sapiens) (P49841 whole entry, looked up): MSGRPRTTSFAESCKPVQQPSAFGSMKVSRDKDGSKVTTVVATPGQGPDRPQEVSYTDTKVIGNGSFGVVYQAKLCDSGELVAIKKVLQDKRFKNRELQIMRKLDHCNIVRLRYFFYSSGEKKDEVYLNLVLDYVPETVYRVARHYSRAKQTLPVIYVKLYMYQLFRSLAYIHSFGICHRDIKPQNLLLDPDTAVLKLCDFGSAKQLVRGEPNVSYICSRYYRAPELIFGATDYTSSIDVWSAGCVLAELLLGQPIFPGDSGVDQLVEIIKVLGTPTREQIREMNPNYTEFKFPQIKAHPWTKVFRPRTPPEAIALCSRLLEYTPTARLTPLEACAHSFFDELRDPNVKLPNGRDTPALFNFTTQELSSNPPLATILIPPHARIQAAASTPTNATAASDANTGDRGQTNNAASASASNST
For assay [16], the system named is HT-29. Put plainly: Inhibition of AXIN-1 protein expression in human HT-29 cells at 4 uM incubated for 72 hrs by Western blot analysis. The class given is functional, cell-based.
For assay [17], the system named is HT-29. Kind of assay: Induction of cell cycle arrest in human HT-29 cells assessed as accumulation of cells at S phase at 1 uM incubated for 24 hrs by RNase/PI staining based flow cytometry analysis (reference value: 17.934 %). The class given is functional.
The test system of assay [18] is HT-29. Put plainly: Downregulation of TAB-182 protein expression in human HT-29 cells at 1 uM by immunostaining based confocal microscopic analysis. It is filed as functional, cell-based.
Assay [19] deals with HT-29. Kind of assay: Inhibition of AXIN-2 protein expression in human HT-29 cells at 1 uM incubated for 72 hrs by Western blot analysis. It is filed as functional, cell-based. A general note: A western blot detects proteins with antibodies after separation by electrophoresis.
Assay [20] concerns HT-29. Kind of assay: Inhibition of phosphorylated GSK-3beta protein expression in human HT-29 cells at 1 uM incubated for 72 hrs by Western blot analysis. The class given is functional, cell-based.
Assay [21] concerns HT-29. Kind of assay: Induction of cell cycle arrest in human HT-29 cells assessed as accumulation of cells at G0/G1 phase at 2 uM incubated for 24 hrs by RNase/PI staining based flow cytometry analysis (reference value: 50.206%). The class given is functional.
Assay [22] has as its system HT-29. Put plainly: Induction of cell cycle arrest in human HT-29 cells assessed as accumulation of cells at G2/M phase at 2 uM incubated for 24 hrs by RNase/PI staining based flow cytometry analysis (reference value: 23.695 %). The class given is functional.
For assay [23], the system named is HT-29. Put plainly: Induction of mitochondrial ROS generation in human HT-29 cells at 2 uM by MitoSOX red dye based flow cytometry analysis. The class given is functional, cell-based. The essentials: as §1
In assay [24] the target is T1, Catenin beta-1 (Homo sapiens) (UniProt P35222).
T1 sequence (whole entry): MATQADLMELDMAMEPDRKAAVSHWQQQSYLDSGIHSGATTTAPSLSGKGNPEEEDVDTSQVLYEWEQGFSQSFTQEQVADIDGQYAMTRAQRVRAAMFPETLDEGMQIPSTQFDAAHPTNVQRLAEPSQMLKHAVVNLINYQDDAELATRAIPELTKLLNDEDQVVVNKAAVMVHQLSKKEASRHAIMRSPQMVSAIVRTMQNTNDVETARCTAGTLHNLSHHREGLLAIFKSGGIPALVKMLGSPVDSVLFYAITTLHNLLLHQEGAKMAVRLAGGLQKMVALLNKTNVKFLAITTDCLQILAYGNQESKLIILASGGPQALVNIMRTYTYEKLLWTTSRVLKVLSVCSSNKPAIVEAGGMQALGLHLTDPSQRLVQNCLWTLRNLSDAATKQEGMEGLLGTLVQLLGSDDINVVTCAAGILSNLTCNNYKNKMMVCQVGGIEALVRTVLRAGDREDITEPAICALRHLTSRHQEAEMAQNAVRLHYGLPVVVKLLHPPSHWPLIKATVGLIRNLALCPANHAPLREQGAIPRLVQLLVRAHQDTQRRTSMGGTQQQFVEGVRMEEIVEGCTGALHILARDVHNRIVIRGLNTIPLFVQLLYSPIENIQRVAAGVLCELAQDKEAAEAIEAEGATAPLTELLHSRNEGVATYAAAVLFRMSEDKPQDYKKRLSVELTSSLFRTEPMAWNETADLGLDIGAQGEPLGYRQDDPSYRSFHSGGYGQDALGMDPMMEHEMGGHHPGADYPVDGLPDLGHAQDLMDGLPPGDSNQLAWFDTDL
Kind of assay: Inhibition of beta-catenin phosphorylation in human HT-29 cells at 2 uM incubated for 72 hrs by Western blot analysis. The class given is cell-based.

Assay [25] deals with HT-29. Kind of assay: Inhibition of AXIN-1 protein expression in human HT-29 cells at 2 uM incubated for 72 hrs by Western blot analysis. It is filed as functional, cell-based.
Assay [26] concerns HT-29. Kind of assay: Inhibition of phosphorylated PI3K-p85 protein expression in human HT-29 cells at 2 uM incubated for 72 hrs by Western blot analysis. The class given is functional, cell-based.
Assay [27] relates to HT-29. Put plainly: Inhibition of pan-AKT protein expression in human HT-29 cells at 2 uM incubated for 72 hrs by Western blot analysis. The class given is functional, cell-based.

The source made the active and inactive calls. The calls are words filed in the database; no cut-off is given here.

For `COc1cccc(-n2c(SCCc3c[nH]c4ccccc34)nnc2-c2ccncc2)c1`, the IC50 in assay [1] stood at 15.5 µM; in assay [2], 9.3 µM; in [3], 26.8 µM; in assay [4] it was 25.1 µM; in [5], 19.4 µM; in assay [6] it was 3.6 µM. The Activity amounted to 42.657% in assay [7] and 22.943% in [8]. The outcome in assay [9], in assay [10], in [11] and in assay [13] was Active. Also, the inhibition entry in assay [12], in assay [14], in [15] and in assay [16] was “Active” each time.
Take `COc1ccc(-n2c(SCCc3c[nH]c4ccccc34)nnc2-c2ccncc2)cc1`: the IC50 in [1] was 3.9 µM; in assay [2], 7 µM; in [3] it was 9 µM; in assay [4], 6.7 µM; in assay [5], 4.3 µM; in [6] it was 1 µM. In assay [17], the Activity is listed as 9.899%. The result in assay [18], in assay [11] and in [13] was Active. The inhibition entry in assay [12], in assay [19] and in assay [20] was “Active” each time.
In the case of `Fc1ccccc1-n1c(SCCc2c[nH]c3ccccc23)nnc1-c1ccncc1`, the IC50 in assay [1] was found to be 9.1 µM; in assay [2], 7 µM; in assay [3], 9.5 µM; in assay [4], 5.3 µM; in [5], 10.5 µM; in assay [6] it was 2.4 µM. In addition, the values for the Activity in assay [21] and in assay [22] were 67.66% and 18.982%, respectively. Besides, the outcome in [23], in assay [11] and in assay [13] was Active. For the same molecule, the inhibition result in assay [12], in assay [24], in [25], in assay [26] and in [27] was “Active” in each case.

One may read the IC50 as the concentration that gives 50% inhibition.
